Measurements: PubChem BioAssay AID623913 (Johns Hopkins Ion Channel Center, 2012)
Activity calls are given as the source filed them.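 The calls were made as follows: active = KCNQ2 potassium channel blocked by over 30% at some tested dose, with a dose response curve fitted; inactive = no blocking at any dose, or no fitted curve.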

target: Potassium voltage-gated channel subfamily KQT member 2 (Rattus norvegicus) (UniProt O88943); assay: block of rat KCNQ2 potassium current – cell-based, FluxOR thallium flux, concentration-response, set 4, selectivity assay for KCNK9 inhibitor project, SAR follow-up (AID 623913); settings: KCNQ2 cells, FluxOR thallium flux fluorescence
Method in brief: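 Test system: CHO cells expressing rat KCNQ2 potassium channel / Schedule: dye 90 min, compounds 20 min, room temperature / Measured by: FluxOR thallium flux fluorescence, kinetic read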

Sequence of Potassium voltage-gated channel subfamily KQT member 2 (Rattus norvegicus) (O88943 whole entry, looked up): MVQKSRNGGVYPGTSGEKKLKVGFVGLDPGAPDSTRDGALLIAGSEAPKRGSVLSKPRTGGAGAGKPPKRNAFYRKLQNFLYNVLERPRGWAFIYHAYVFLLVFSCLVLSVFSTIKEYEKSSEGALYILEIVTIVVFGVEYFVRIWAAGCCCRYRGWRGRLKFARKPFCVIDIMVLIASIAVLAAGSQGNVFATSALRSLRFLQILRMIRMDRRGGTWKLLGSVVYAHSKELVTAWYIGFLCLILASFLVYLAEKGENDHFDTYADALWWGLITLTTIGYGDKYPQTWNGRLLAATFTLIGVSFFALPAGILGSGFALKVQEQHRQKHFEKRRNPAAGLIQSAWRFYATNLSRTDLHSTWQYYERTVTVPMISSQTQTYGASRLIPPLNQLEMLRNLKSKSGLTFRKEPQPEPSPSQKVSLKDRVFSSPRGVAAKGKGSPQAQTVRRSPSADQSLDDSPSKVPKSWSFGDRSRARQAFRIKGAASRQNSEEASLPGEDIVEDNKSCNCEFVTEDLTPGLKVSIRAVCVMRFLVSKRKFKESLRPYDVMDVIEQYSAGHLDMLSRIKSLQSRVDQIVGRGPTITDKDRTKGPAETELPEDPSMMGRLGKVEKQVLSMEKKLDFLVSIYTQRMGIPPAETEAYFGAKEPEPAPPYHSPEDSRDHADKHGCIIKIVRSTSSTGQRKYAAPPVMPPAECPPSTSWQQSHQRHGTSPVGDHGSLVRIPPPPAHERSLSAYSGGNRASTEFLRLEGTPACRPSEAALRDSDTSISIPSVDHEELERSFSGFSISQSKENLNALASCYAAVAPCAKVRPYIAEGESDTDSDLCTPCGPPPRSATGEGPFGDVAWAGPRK

Structure (SMILES)	IC50 [µM]
COc1ccc(C(=O)CCSc2nnc(-c3ccco3)n2C(C)C2CC3CCC2C3)cc1OC (stereo not given)	11.1

same assay, conditions: KCNQ2 cells, FluxOR thallium flux fluorescence; at 30 µM (top of the series)

Structure (SMILES)	thallium flux ratio, lower = inhibition
COc1ccc(CC(=O)NCc2ccccc2-c2ccccc2C(=O)NCc2ccc(F)cc2F)cc1	inactive
C[C@H](C1CCCCC1)n1c(-c2ccccc2F)n[nH]c1=S	inactive
CC(C1CC2CCC1C2)n1c(SCCc2ccccn2)nnc1-c1ccco1 (stereo not given)	inactive
CC(C1CC2CCC1C2)n1c(-c2ccco2)nn(CCc2ccncc2)c1=S (stereo not given)	inactive
CCCC(=O)C1CCN(c2ncnc3c2CN(C(=O)c2ccc(-c4ccccc4)cc2)CC3)CC1	inactive
C[C@@H]([C@@H]1CC2CC[C@H]1C2)n1c(-c2ccco2)n[nH]c1=S	inactive
C[C@H]([C@@H]1CC2CC[C@H]1C2)n1c(-c2ccsc2)n[nH]c1=S	inactive
C[C@@H]([C@@H]1CC2CC[C@H]1C2)n1c(-c2ccsc2)n[nH]c1=S	inactive
COc1cccc(-c2nnc(SSc3nnc(-c4cccc(OC)c4)n3C(C)C3CC4CCC3C4)n2C(C)C2CC3CCC2C3)c1 (stereo not given)	inactive
COc1cccc(-c2n[nH]c(=S)n2[C@H](C)C2CCCCC2)c1	inactive
COc1ccc(NC(=O)CSc2nnc(-c3ccco3)n2C(C)C2CC3CCC2C3)cc1OC (stereo not given)	inactive
COc1cccc(CCSc2nnc(-c3ccco3)n2C(C)C2CC3CCC2C3)c1 (stereo not given)	inactive
CC(C1CC2CCC1C2)n1c(N)nnc1-c1ccco1 (stereo not given)	inactive
C[C@H](C1CCCCC1)n1c(-c2ccsc2)n[nH]c1=S	inactive
C[C@H]([C@@H]1CC2CC[C@H]1C2)n1c(-c2ccco2)n[nH]c1=S	inactive
C[C@H]([C@@H]1CC2CC[C@H]1C2)n1c(-c2ccccc2F)n[nH]c1=S	inactive
COc1cccc(-c2n[nH]c(=S)n2[C@H](C)[C@@H]2CC3CC[C@H]2C3)c1	inactive
COc1ccc(CSc2nnc(-c3ccco3)n2C(C)C2CC3CCC2C3)cc1OC (stereo not given)	inactive
CC(C1CC2CCC1C2)n1c(SCCc2cccc(O)c2)nnc1-c1ccco1 (stereo not given)	inactive
CC(C1CC2CCC1C2)n1c(SCC(=O)N2CCN(C)CC2)nnc1-c1ccco1 (stereo not given)	inactive
CC(C1CCN(C)CC1)n1c(-c2ccco2)n[nH]c1=S (stereo not given)	inactive
CC([C@@H]1CC2CC[C@H]1C2)n1c(-c2ccsc2)n[nH]c1=S (stereo not given in full)	inactive
CC(C1CC2CCC1C2)n1c(SCCN2CCOCC2)nnc1-c1ccco1 (stereo not given)	inactive
CC(C1C[C@H]2CCC1C2)n1c(-c2ccsc2)n[nH]c1=S (stereo not given in full)	inactive
